# Rows were chosen to be rich in hits. Some 2.3% of all compounds tested hit in one or more screens of this group.
# TRPC6 act – activators of mouse TRPC6 channel. Q61143. HEK293-TRPC6 membrane potential dye fluorescence; hits give high values. B-score at 10 µM. hit rate 0.13% among 310,000. AID 2550;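 active = B-score of the integrated fluorescence ratio above library mean plus 3 SD, and starting fluorescence ratio within library mean plus 5 SD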;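 also: higher score means more depolarization so channel activation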
# Target sequence (Q61143 whole entry, looked up): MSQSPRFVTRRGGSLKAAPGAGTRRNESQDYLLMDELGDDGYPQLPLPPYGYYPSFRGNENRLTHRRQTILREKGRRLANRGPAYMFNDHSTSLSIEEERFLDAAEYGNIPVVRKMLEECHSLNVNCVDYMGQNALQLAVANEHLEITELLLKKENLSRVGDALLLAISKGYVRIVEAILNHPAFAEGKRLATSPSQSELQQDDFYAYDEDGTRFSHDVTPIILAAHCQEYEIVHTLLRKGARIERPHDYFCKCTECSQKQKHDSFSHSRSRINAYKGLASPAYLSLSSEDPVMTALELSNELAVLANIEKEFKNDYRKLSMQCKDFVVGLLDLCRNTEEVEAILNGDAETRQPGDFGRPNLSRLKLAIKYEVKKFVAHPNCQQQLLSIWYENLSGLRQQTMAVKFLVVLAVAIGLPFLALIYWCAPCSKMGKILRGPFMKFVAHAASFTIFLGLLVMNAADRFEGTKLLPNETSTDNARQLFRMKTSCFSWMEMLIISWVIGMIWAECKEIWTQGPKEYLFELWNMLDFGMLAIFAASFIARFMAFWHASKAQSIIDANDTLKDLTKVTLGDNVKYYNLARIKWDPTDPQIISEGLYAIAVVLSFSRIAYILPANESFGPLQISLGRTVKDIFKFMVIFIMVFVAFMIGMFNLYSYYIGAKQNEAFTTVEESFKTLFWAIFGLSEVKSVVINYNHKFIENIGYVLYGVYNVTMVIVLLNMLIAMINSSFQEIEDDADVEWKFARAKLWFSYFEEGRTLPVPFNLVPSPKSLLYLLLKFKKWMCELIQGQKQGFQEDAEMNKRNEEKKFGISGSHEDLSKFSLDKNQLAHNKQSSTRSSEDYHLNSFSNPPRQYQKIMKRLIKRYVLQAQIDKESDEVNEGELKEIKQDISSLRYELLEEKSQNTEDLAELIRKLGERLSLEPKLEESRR
# TRPC4 PAM – allosterically enhances the mouse TRPC4 cation channel | Q9QUQ5 | HEK293 TRPC4beta/mu-opioid, DAMGO EC20, Fluo-4 Ca2+ flux; hits give high values | B-score at 10 µM | hit rate 0.42% among 310,000 | AID 2227;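 active = B-score of calcium response area above 5 SD of library B-scores, with initial fluorescence ratio within 5 SD of library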
# TRPC4 act – activators of mouse TRPC4 channel. HEK293 TRPC4beta/mu-opioid, Fluo4 calcium fluorescence; hits give high values. hit rate 0.49% among 310,000. Q9QUQ5. AID 2237. B-score at 10 µM;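 active = B-score above 5 SD of library B-scores, and initial fluorescence ratio not above library mean plus 5 SD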;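 also: positive B-score marks a calcium rise read as TRPC4 activation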
#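 Assay system: HEK293 stable line with TRPC4beta plus mu-opioid receptor. Times: dye 45 min RT, read 110 s. Measured by: kinetic Fluo4 calcium fluorescence. Measure: B score of integrated ratio. Controls: assay buffer as low control, maximal DAMGO as high control.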
# TRPC4 inh – blocks the mouse TRPC4 cation channel; Q9QUQ5; HEK293 TRPC4beta/mu-opioid, DAMGO-evoked Fluo4 calcium flux; hits give low values; B-score at 10 µM; hit rate 0.39% among 300,000; AID 2247;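 active = B-score over 3 SD under the library average, no early fluorescence shift, positive overall ratio signal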
#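 Material: HEK293 cells with stable TRPC4beta plus mu-opioid receptor expression; probe or stimulus: DAMGO in two steps, submaximal then maximal; technique: Fluo4 calcium fluorescence by kinetic imaging, 5 s 1 Hz baseline; measure: integrated fluorescence ratio relative to baseline, converted to per-well B score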
# TRPC6 inhibitor – inhibitors of mouse TRPC6 channel. Q61143. HEK293-TRPC6, membrane potential dye, ACh-evoked depolarization; hits give low values. B-score at 10 µM. hit rate 1.1% among 310,000. AID 2553;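 active = B-score under library mean minus 3 SD, initial fluorescence not abnormally high, positive integrated signal ratio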;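 also: B-score derived from integrated fluorescence ratio over the kinetic read; more negative B-score means stronger inhibition of depolarization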
# TRPC4 sel inh 2 – second check of whether TRPC6 inhibitors also affect mouse TRPC4; hit rate 42% among 920; inhibition, % at 10 µM; HEK293 TRPC4/MOR, membrane potential dye fluorescence; channel activated by saturating DAMGO dose; shares compounds with TRPC6 inhibitor;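 active = compounds whose fluorescence signal differed from control wells by over 3 SD, either direction, in both duplicate plates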
# TRPC4 spec – selectivity of TRPC6 inhibitors: effect on mouse TRPC4 | shares compounds with TRPC6 inhibitor | HEK293 TRPC4/mu-opioid, membrane potential fluorescence | activity change, negative = inhibition, % at 10 µM | hit rate 61% among 920 | AID 2777;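 active = rise or fall in signal beyond 3 SD of buffer-only wells in both replicate plates, either sign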;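 also: integrated kinetic ratio of fluorescence range over baseline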
# HEK293 MPD ctr 2-1 – second check of TRPC6 inhibitor effects in parental HEK293 cells. shares compounds with TRPC6 inhibitor. parental HEK293 membrane potential dye fluorescence; maximal acetylcholine challenge after compound addition. signal change vs control, % at 10 µM. hit rate 31% among 920. AID 2779;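 active = membrane potential signal moving either way by over 3 SD of the maximum-effect control, in both duplicate plates, meaning non-specific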
# HEK293 MPD ctr-1 – counter-screen for TRPC6 inhibitors: effect in parental HEK293 cells; shares compounds with TRPC6 inhibitor; parental HEK293 membrane potential dye fluorescence; membrane potential signal change, % at 10 µM; hit rate 60% among 920;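 active = membrane potential signal shifting up or down by more than 3 SD of buffer-only wells, on both duplicate plates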
# HEK293 MPD ctr-2 – checks TRPC6 modulator effects in parental HEK293 cells; AID 488924; membrane potential dye fluorescence; membrane potential signal change, % at 10 µM; hit rate 51% among 2,400; shares compounds with TRPC6 inhibitor;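 active = membrane potential signal moves up or down beyond 5 SD from buffer-only wells, on both duplicate plates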
# HEK293 MPD ctr 2-2 – second check of TRPC6 modulator effects in parental HEK293 cells; shares compounds with TRPC6 inhibitor; membrane potential dye fluorescence; after compound, maximal acetylcholine stimulation; hit rate 14% among 2,400; inhibition, % at 10 µM; AID 488926;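 active = membrane potential signal drops by more than 5 SD from the mean control signal, in both duplicate plates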
# TRPC4/MOR mod – mouse TRPC4 off-target activity of TRPC6 modulators | HEK293 TRPC4/mu-opioid, membrane potential fluorescence | hit rate 69% among 2,400 | shares compounds with TRPC6 inhibitor | percent change from control (negative = decrease, positive = increase), % at 10 µM | AID 488927;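 active = membrane potential signal moved up or down beyond 5 SD of buffer control wells, in both duplicate plates, actives on both sides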
# TRPC4/MOR inh 2 – second check of whether TRPC6 modulators also affect mouse TRPC4 | shares compounds with TRPC6 inhibitor | HEK293 TRPC4/mu-opioid, membrane potential dye fluorescence; stimulated with maximal-effect DAMGO | inhibition, % at 10 µM | hit rate 55% among 2,400 | AID 488928;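 active = drop in membrane potential signal beyond 5 SD of the control wells in both duplicate plates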;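 also: TRPC4 counter screen for TRPC6 hits run under conditions tuned for TRPC6 not TRPC4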
# TRPC6 inh conf – confirmation of mouse TRPC6 inhibitors | shares compounds with TRPC6 inhibitor | HEK293-TRPC6, membrane potential dye, ACh-evoked depolarization | inhibition, % at 10 µM | hit rate 43% among 3,300 | AID 488960;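 active = fluorescence ratio falls more than 5 SD below the full-stimulation control mean, in both duplicate runs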;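 also: integrated fluorescence ratio of peak minus minimum over baseline after agonist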
# TRPC6 act confirm – mouse TRPC6 activator confirmation. shares compounds with TRPC6 inhibitor. HEK293-TRPC6 membrane potential dye fluorescence, FDSS. activation, % at 10 µM. hit rate 11% among 2,800. AID 488961;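 active = ratio signal rise beyond 5 SD above unstimulated control wells' mean, seen in both duplicate runs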
# Numbers stand for hits; i = inactive; nt = not tested or not shown; + = active, no number.
SMILES,TRPC6 act,TRPC4 PAM,TRPC4 act,TRPC4 inh,TRPC6 inhibitor,HEK293 MPD ctr-2,HEK293 MPD ctr 2-2,TRPC4/MOR mod,TRPC4/MOR inh 2,TRPC6 inh conf,TRPC6 act confirm,others
COc1ccc(C(=O)N/N=C/c2ccccn2)cc1OC,i,i,i,i,-7,-296%,i,-50%,40%,38%,i,
O=S(=O)(c1cccc2nsnc12)N1CCNCC1,i,i,i,i,i,nt,nt,nt,nt,nt,nt,
CCOCCCNC(=S)N1CCCN(c2nc3cc(C)ccc3cc2C#N)CC1,i,i,i,i,-10,nt,nt,nt,nt,75%,nt,TRPC4 sel inh 2=i;TRPC4 spec=i;HEK293 MPD ctr 2-1=i;HEK293 MPD ctr-1=i
N=c1c(C(=O)NC2CCCC2)cc2c(=O)n3ccccc3nc2n1C1CCCCC1,i,i,i,i,-6.47,-188.5%,i,-30.5%,50.0%,43.5%,i,
O=C(c1ccc(S(=O)(=O)Nc2ccccc2)cc1)N1CCCCCCC1,i,i,i,i,i,nt,nt,nt,nt,nt,nt,
O=C(CCc1ccccc1)NC1CCCc2ccccc21 (stereo unspecified),i,i,i,i,-7.45,nt,nt,nt,nt,i,i,TRPC4 sel inh 2=i;TRPC4 spec=6.5%;HEK293 MPD ctr 2-1=i;HEK293 MPD ctr-1=5.4%
COC(=O)C1=C(N)OC2=C(C(=O)CC(C)(C)C2)C1c1cc2c(cc1Cl)OCO2 (stereo unspecified),i,i,i,i,-9.3,nt,nt,nt,nt,i,i,TRPC4 sel inh 2=34%;TRPC4 spec=i;HEK293 MPD ctr 2-1=i;HEK293 MPD ctr-1=i
COc1ccc(S(=O)(=O)Cc2ccc(C(=O)NC3CCCCC3)o2)cc1,i,i,i,i,i,nt,nt,nt,nt,nt,nt,
CCCCC(=O)Nc1cnc(NC(=O)c2cccs2)cc1C,i,i,i,i,i,nt,nt,nt,nt,nt,nt,
Cc1ccc(-c2csc(NC(=O)/C=C/c3ccco3)c2C(=O)O)cc1,i,i,i,i,-5.2,i,i,i,i,i,i,
CCC(C)(C)n1nnnc1C(c1ccc(F)cc1)N1CCN(C(=O)c2ccco2)CC1 (stereo unspecified),i,i,i,i,-5.5,124%,i,28%,34%,i,nt,
CN(C)CCCNc1ccc(-c2nn(C)c(=O)c3ccccc23)cc1[N+](=O)[O-],i,i,i,i,-7.92,nt,nt,nt,nt,i,i,TRPC4 sel inh 2=44.0%;TRPC4 spec=-26.2%;HEK293 MPD ctr 2-1=i;HEK293 MPD ctr-1=-243.5%
Cc1ccc(NC(=O)c2cccc3c2-c2ccccc2C3=O)cc1C,i,i,i,i,-7.3,nt,nt,nt,nt,i,i,TRPC4 sel inh 2=i;TRPC4 spec=i;HEK293 MPD ctr 2-1=i;HEK293 MPD ctr-1=i
Cc1cc(C)c2nc3sc(C(=O)N4CCOCC4)c(N)c3cc2c1,23.3,i,i,i,-5.01,899.5%,83.0%,189.0%,i,i,297.0%,
CCOC(=O)c1ccc(NC(=S)N(CCCN2CCCCCC2)Cc2ccco2)cc1,i,i,i,i,-5.7,i,i,i,77%,56%,i,
Cn1c(-c2ccc(F)cc2)cnc1NCc1cc2c(cc1[N+](=O)[O-])OCO2,i,i,i,i,-6.15,i,i,-15.5%,76.5%,72.5%,i,
COc1cccc2cc(C(=O)NCCc3ccccc3)oc12,i,i,i,i,-6.2,90%,i,16%,i,i,nt,
Clc1ccccc1OCCCn1ccnc1,i,i,i,i,i,nt,nt,nt,nt,nt,nt,
O=C(O)c1ccc(-c2ccc(/C=N/Nc3ccc([N+](=O)[O-])cc3)o2)cc1,43,19,121,i,i,+,i,310%,i,i,484%,
CCOC(=O)c1[nH]ncc1CN1CCCC(C(=O)c2ccc(SC)cc2)C1 (stereo unspecified),i,i,i,i,-5.65,i,i,11.0%,30.5%,i,nt,
COc1ccccc1Cn1c(C)nc2ccccc21,i,i,i,i,i,nt,nt,nt,nt,nt,nt,
Cc1ccnc(NS(=O)(=O)c2ccc(NC(=O)c3ccc4c(c3)OCCO4)cc2)n1,i,i,i,i,i,nt,nt,nt,nt,nt,nt,
Cc1ccc(S(=O)(=O)N/N=C\c2ccc3c(c2)OCO3)c(C)c1,i,i,i,i,i,nt,nt,nt,nt,nt,nt,
CCc1cccc(NS(=O)(=O)c2ccc3c(c2)NC(=O)CC(=O)N3)c1,i,i,i,i,i,nt,nt,nt,nt,nt,nt,
Cc1cccc(NC(=O)CSc2nc3nc(C)cc(C)c3c(=O)[nH]2)c1,i,i,i,i,-6.87,nt,nt,nt,nt,i,i,TRPC4 sel inh 2=i;TRPC4 spec=i;HEK293 MPD ctr 2-1=i;HEK293 MPD ctr-1=i
SMILES,TRPC6 act,TRPC4 PAM,TRPC4 act,TRPC4 inh,TRPC6 inhibitor,HEK293 MPD ctr-2,HEK293 MPD ctr 2-2,TRPC4/MOR mod,TRPC4/MOR inh 2,TRPC6 inh conf,TRPC6 act confirm,others
CNC(=O)c1cc2c(=O)n3cc(C)ccc3nc2n(C(C)C)c1=N,i,i,i,i,-7.45,-157.0%,111.0%,-48.5%,51.0%,84.0%,i,
CCN(C(=O)CSc1nnc(COc2cccc(C)c2)o1)c1nc(C)cs1,i,i,i,i,i,nt,nt,nt,nt,nt,nt,
Fc1ccc(N2CCN(C3=Nc4cccc5cccc3c45)CC2)cc1,i,i,i,i,-8.78,-80.5%,i,-38.5%,73.5%,68.0%,i,
O=Cc1cc(Cl)ccc1OCCN1CCC(Cc2ccccc2)CC1,i,i,i,i,i,nt,nt,nt,nt,nt,nt,
CCOc1ccc(NC(=O)CC2C(=O)N(CC)C(=S)N2CCNC(C)=O)cc1 (stereo unspecified),i,i,i,i,-5.5,i,i,i,i,i,i,
CC(C)(C)C1COc2ccccc2N1C(=O)c1cccc(Cl)c1 (stereo unspecified),i,i,i,i,i,nt,nt,nt,nt,nt,nt,
CC1CCCN(C(=O)COc2ccc(-c3ccccc3)cc2)C1 (stereo unspecified),i,i,i,i,-5.96,i,i,10.5%,i,i,nt,
Cn1c(=O)c2c(O)c(C=Nc3ccc(F)cc3)c(=O)n(C)c2n(C)c1=O,i,i,i,i,-6.58,-91.5%,i,-14.5%,i,i,i,
CCN(CC)CCNC(=O)c1ccc(NC(=O)C2CCN(S(=O)(=O)c3ccc4c(c3)OCCO4)CC2)cc1,i,i,i,i,i,nt,nt,nt,nt,nt,nt,

# Screening results as filed in PubChem.
